Bioassay records from PubChem BioAssay.
In the library only some 2.5% were active in any assay of this set; here they are far more common.
SR-BI HDL uptake: inhibitors of SR-BI mediated HDL lipid uptake, primary screen, ldlA[mSR-BI] cells, fluorescence, single point. Scavenger receptor class B member 1 (Mus musculus), Q61009. ldlA[mSR-BI] CHO cells, DiI-HDL uptake fluorescence, 3 h. inhibition, % at 12.5 µM. 320,000 compounds, 0.96% hits. AID 488896, 2010;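 active = mean replicate inhibition of at least 70% and a set share of replicates each scoring 70 or more; inconclusive = meets just one of the two criteria; inactive = fails both criteria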
Target sequence (Q61009 whole entry, looked up): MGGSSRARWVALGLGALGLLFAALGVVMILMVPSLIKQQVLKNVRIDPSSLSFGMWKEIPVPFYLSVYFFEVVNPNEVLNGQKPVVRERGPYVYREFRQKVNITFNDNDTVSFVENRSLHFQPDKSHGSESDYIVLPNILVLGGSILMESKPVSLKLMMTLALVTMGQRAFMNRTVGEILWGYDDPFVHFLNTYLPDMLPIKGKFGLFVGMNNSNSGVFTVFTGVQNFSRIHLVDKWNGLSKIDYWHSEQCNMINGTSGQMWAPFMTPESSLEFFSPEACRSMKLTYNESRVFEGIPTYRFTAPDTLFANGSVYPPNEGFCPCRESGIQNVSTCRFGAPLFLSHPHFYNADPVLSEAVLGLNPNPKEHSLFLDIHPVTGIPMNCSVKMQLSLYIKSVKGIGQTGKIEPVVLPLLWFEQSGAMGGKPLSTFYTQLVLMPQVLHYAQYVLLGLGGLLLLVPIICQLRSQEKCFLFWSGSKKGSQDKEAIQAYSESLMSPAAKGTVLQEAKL
SR-BI DiI-HDL act: activators of SR-BI mediated DiI-HDL uptake, primary screen, ldlA[mSR-BI] CHO cells, DiI fluorescence; AID 504775, 2011; 3 h; 100 = double the neutral-control signal; activation, % at 12.5 µM; 320,000 compounds, 0.096% hits;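 active = mean replicate activation of at least 60% and every replicate at or above 60%; inconclusive = mean or all-replicate condition met, but not both; inactive = mean below 60% and not all replicates reaching 60%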
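Test system: SR-BI-overexpressing, LDLR-lacking CHO cells. Measured by: DiI fluorescence, bottom read. Medium: Ham's F12 with 0.5% BSA, HEPES 25 mM, pH 7.4. Timing: 3 h uptake period with compound, 37 °C.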
H9c2 TAG inh: inhibitors of triacylglycerol accumulation, primary screen, cell-based, uHTS, fluorescence, H9c2. 230,000 compounds, 0.66% hits. H9c2 cells, Nile Red lipid (TAG) fluorescence; cells loaded with 200 µM oleic acid. inhibition, % at 12.5 µM;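 active = pattern-corrected inhibition of lipid staining of at least 50% with the nuclear-stain viability signal not falling by more than 50%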
Vif imaging: HIV Vif self-association inhibitors, primary screen, imaging, HEK293T, single point | 340,000 compounds, 0.35% hits | inhibition, % at 7.49 µM | AID 602346, 2012 | HEK293T cells, Vif self-association by quenched fluorescence, 24 h; in the data active = inhibition above about 50%, passing the limit was not always enough; inconclusive = no clear call, values can overlap the other calls; inactive = below about 31%
SMARCA2 activ: SMARCA2 (BRM) function activators, primary screen, cell-based, luminescence, high throughput. MG213 cells, MMTV-luciferase reporter, dexamethasone, overnight. activation, % at 9.1 µM. 370,000 compounds, 1% hits; in the data active = activation above about 7.8%
SMARCA2 conf: SMARCA2 (BRM) function activators, confirmation, cell-based, luminescence, triplicate. AID 652260, 2013. MG213 cells, MMTV-luciferase with dexamethasone, overnight; MG213 cells expressing E1A, Rb sequestered; DMSO wells 0%, reference activator 100%. 3,500 compounds, 30% hits. shares compounds with SMARCA2 activ. activation, % at 9.1 µM;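 active = activation above its plate's cutoff, the mean activation of tested wells plus 3 SD, cut at about 7.9% in these data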
VP16 Luc act: GAL4-VP16 luciferase reporter activation, counter-screen for SMARCA2 (BRM) activator project, cell-based, pG5luc, luminescence, high throughput | 3,500 compounds, 41% hits | activation, % at 9.1 µM | HEK293 GAL4-VP16 pG5luc reporter; scaled: DMSO wells 0%, SAHA wells 100% | shares compounds with SMARCA2 activ;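 active = activation above the solvent-only control well mean plus 3 SD, averaged across control plates, cut at about 5.2% in these data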
Numbers stand for hits.

`CCCc1ccc(OCc2ccc(C(=O)N3CCSCC3)o2)cc1` gave SR-BI HDL uptake inactive, SR-BI DiI-HDL act inactive, Vif imaging inactive, SMARCA2 activ 8.3, SMARCA2 conf inactive and VP16 Luc act 7.4.
For c1ccc2oc(-c3ccc4nc[nH]c4c3)nc2c1 the results were SR-BI HDL uptake inactive, SR-BI DiI-HDL act inactive, Vif imaging inactive, SMARCA2 activ 9.6, SMARCA2 conf 10 and VP16 Luc act 14.
`C[C@H]1CN([C@@H](C)CO)C(=O)CCCn2nncc2CO[C@@H]1CN(C)Cc1ccc2cccnc2c1` gave SMARCA2 activ inactive.
O=C(CSC1=Nc2ccccc2C2=NC(Cc3c[nH]c4ccccc34)C(=O)N12)NC1CCCCC1 (stereo not given) was read as SR-BI HDL uptake inactive, SR-BI DiI-HDL act inactive, H9c2 TAG inh inactive, Vif imaging inactive, SMARCA2 activ 8.6, SMARCA2 conf inactive and VP16 Luc act inactive.
Screening S=c1[nH]ccn1-c1ccccc1Cl returned SR-BI HDL uptake inactive, SR-BI DiI-HDL act inactive, H9c2 TAG inh inactive, Vif imaging inactive and SMARCA2 activ inactive.
Screening COc1ccc(Cc2c(-c3ccccc3)nc3ccc(C)cn23)c(C)c1 returned SMARCA2 activ 9.2, SMARCA2 conf inactive and VP16 Luc act inactive.
`COC(=O)c1c(NC(=O)COc2ccc(Cl)cc2)sc2c1CC(C)(C)NC2(C)C` gave SR-BI HDL uptake inactive, SR-BI DiI-HDL act inactive, H9c2 TAG inh inactive, Vif imaging inactive and SMARCA2 activ inactive.
Screening Cc1ccc(Oc2cc(C)nc(-c3ccccc3O)n2)cc1 returned SR-BI HDL uptake inactive, SR-BI DiI-HDL act inactive, H9c2 TAG inh inactive, Vif imaging inactive and SMARCA2 activ inactive.
`CCN(CC)C(=O)N1CCN(C(=O)N2CCOCC2)CC1` gave SR-BI HDL uptake inactive, SR-BI DiI-HDL act inactive, H9c2 TAG inh inactive, Vif imaging inactive and SMARCA2 activ inactive.
`C=CCOc1ccc(/C=N/Nc2ccccn2)cc1OC` gave SR-BI HDL uptake inactive, SR-BI DiI-HDL act inactive, H9c2 TAG inh inactive, Vif imaging inactive, SMARCA2 activ 9.0, SMARCA2 conf 9.2 and VP16 Luc act 10.8.
`CC(C)(C)OC(=O)N1CCC(NC(=O)c2nc[nH]c2C(=O)N2CCc3ccccc3C2)CC1` gave SR-BI HDL uptake inactive, SR-BI DiI-HDL act inactive, H9c2 TAG inh inactive, Vif imaging inactive and SMARCA2 activ inactive.
Screening O=C(NC(=S)Nc1cccc(O)c1)C1CCCCC1 returned SR-BI HDL uptake inactive, SR-BI DiI-HDL act inactive, H9c2 TAG inh inactive, Vif imaging inactive, SMARCA2 activ 8.2, SMARCA2 conf inactive and VP16 Luc act 6.2.
Screening Cc1ccc(CNC(=O)[C@@H](Cc2ccccc2)NC(=O)[C@H]2O[C@@H](n3ccc(N)nc3=O)[C@H](O)[C@@H]2O)o1 returned SMARCA2 activ inactive.
`Cc1ccc(NC(=O)c2cc(CC(C)C)nc3ccccc23)cc1` gave SR-BI HDL uptake inactive, SR-BI DiI-HDL act inactive, Vif imaging inactive and SMARCA2 activ inactive.
For N/C(=N\OC(=O)c1ccccc1Cl)c1cccnc1 the results were SR-BI HDL uptake inactive, SR-BI DiI-HDL act inactive, H9c2 TAG inh inactive, Vif imaging inactive, SMARCA2 activ 8.8, SMARCA2 conf 18 and VP16 Luc act 7.8.
For COc1cccc(CC(=O)NCC2CCN(C(=O)C(=O)c3cccs3)CC2)c1 the results were SMARCA2 activ inactive.
For COC(=O)[C@]12C[C@H](CC(=O)N3CCCCC3)C(=O)N(Cc3ccccc3)C1=C[C@H](C(C)C)O[C@@H]2C1CC1 the results were SMARCA2 activ inactive.
CN(Cc1ccccc1)C(=O)[C@@H]1CCCN1C(=O)[C@@H]1CCCN1C(=O)c1cccs1 was read as SMARCA2 activ inactive.
`O=C1NCCCC1C(=O)N/N=C/c1ccccc1` (stereo not given) gave SR-BI HDL uptake inactive, SR-BI DiI-HDL act inactive, Vif imaging inactive, SMARCA2 activ 8.8, SMARCA2 conf inactive and VP16 Luc act inactive.
Screening CC(=O)Nc1ccc(NC(=O)c2ccccc2Br)cc1 returned H9c2 TAG inh inactive and SMARCA2 activ inactive.
`Clc1ccc(-c2csc(Nc3ccccc3)[n+]2Cc2ccco2)c(Cl)c1` gave SR-BI HDL uptake inactive, SR-BI DiI-HDL act inactive, H9c2 TAG inh inactive, Vif imaging inactive, SMARCA2 activ 9.0, SMARCA2 conf inactive and VP16 Luc act 6.1.
Screening Cc1ccc(C(=O)CNc2ccc(Cl)cc2)cc1 returned SR-BI HDL uptake inactive, SR-BI DiI-HDL act inactive, H9c2 TAG inh inactive, Vif imaging inactive, SMARCA2 activ 13, SMARCA2 conf 12 and VP16 Luc act inactive.
`Cc1ccccc1CN1CCN(C(=O)c2cc(-c3ccncc3)nc3ccccc23)CC1` gave SR-BI HDL uptake inactive, SR-BI DiI-HDL act inactive, H9c2 TAG inh inactive, Vif imaging inactive and SMARCA2 activ inactive.
For N#Cc1c(NCCN)nc(-c2ccco2)c2c1CCCC2 the results were SR-BI HDL uptake inactive, SR-BI DiI-HDL act inactive, H9c2 TAG inh inactive, Vif imaging inactive, SMARCA2 activ 9.7, SMARCA2 conf 31 and VP16 Luc act inactive.
For O=C1c2ccccc2NC(c2ccccc2Br)N1CCCN1CCOCC1 (stereo not given) the results were SR-BI HDL uptake inactive, SR-BI DiI-HDL act inactive, Vif imaging inactive, SMARCA2 activ 8.1, SMARCA2 conf inactive and VP16 Luc act inactive.
`COC(=O)CCC(=O)N1CCC(Oc2cccc(C(=O)NCc3ccccn3)c2)CC1` gave H9c2 TAG inh inactive, Vif imaging inactive, SMARCA2 activ 8.3, SMARCA2 conf inactive and VP16 Luc act inactive.
`Cc1ccc(NC(=O)OC(C)CNC(=O)Oc2cccc(C)c2)cc1` (stereo not given) gave SR-BI HDL uptake inactive, SR-BI DiI-HDL act inactive, H9c2 TAG inh inactive, Vif imaging inactive, SMARCA2 activ 11, SMARCA2 conf 8.0 and VP16 Luc act inactive.
For Nc1ccc(Nc2nc(-c3ccncc3)cs2)cc1 the results were SR-BI HDL uptake inactive, SR-BI DiI-HDL act inactive, Vif imaging inactive, SMARCA2 activ 13.1, SMARCA2 conf 10.7 and VP16 Luc act 13.4.
For COC(=O)C1=C(C)N(Cc2ccccc2C(F)(F)F)C(=NCc2ccc3c(c2)OCO3)NC1c1ccccc1 (stereo not given) the results were SMARCA2 activ inactive.
